The values that follow come from ChEMBL document CHEMBL5357046, “Sirtuin 1-activating derivatives belonging to the anilinopyridine class displaying in vivo cardioprotective activities” (2024).

The subject of assay [1] is Rattus norvegicus. The assay can be described thus: Cardioprotective activity against acute myocardial infarction Wistar rat model assessed as reduction in percentage of ischemic area to total area of left ventricle at 0.1 mg/kg, ip by ECG analysis. Type of assay: functional. Set-up: scale not given: the % may be the effect or the level left. The essentials:
(§1)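 Adult male Wistar rats (350–450 g) dosed i.p. 2 h before surgery (vehicle DMSO 1 ml kg⁻¹), then anaesthetized with thiopental (70 mg kg⁻¹ i.p.). LAD occluded 30 min (ST elevation on ECG, cyanosis) then reperfused 120 min. Hearts washed on Langendorff, LV sliced and stained with TTC 1% at 37 °C for 20 min; infarct area/LV area by planimetry. n = 5 per group.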

Assay [2] concerns the target T1, NAD-dependent protein deacetylase sirtuin-1 (Homo sapiens) (UniProt Q96EB6).
T1 sequence (whole entry): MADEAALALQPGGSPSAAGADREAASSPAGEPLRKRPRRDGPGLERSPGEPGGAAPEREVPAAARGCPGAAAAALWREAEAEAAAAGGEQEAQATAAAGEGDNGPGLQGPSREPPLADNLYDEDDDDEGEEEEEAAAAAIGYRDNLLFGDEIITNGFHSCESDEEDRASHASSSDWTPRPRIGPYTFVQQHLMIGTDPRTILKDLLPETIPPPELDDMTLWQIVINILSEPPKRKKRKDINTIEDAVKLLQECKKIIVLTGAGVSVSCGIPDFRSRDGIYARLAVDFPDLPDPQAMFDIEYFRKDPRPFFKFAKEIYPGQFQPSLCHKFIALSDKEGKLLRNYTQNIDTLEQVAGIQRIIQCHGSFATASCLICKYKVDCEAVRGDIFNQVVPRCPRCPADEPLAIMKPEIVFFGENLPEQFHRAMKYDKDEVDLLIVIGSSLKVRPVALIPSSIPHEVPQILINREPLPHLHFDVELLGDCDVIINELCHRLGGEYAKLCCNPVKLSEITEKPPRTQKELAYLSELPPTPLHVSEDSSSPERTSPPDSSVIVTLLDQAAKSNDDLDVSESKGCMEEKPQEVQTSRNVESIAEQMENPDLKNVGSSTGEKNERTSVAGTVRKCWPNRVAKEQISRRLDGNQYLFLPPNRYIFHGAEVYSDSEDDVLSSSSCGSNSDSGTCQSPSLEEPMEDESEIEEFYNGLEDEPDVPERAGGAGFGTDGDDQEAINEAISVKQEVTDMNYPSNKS
The experiment in a line: Activation of human recombinant SIRT1 at 3 to 100 uM by fluorescence based spectrofluorometer analysis. To be noted: filed as activator, dose 3-100 µM.

The target in assay [3] is T1, NAD-dependent protein deacetylase sirtuin-1 (Homo sapiens). The assay can be described thus: Activation of human recombinant SIRT1 by fluorescence based spectrofluorometer analysis. To be noted: filed as activator, dose 3-100 µM.
The target is the same in assay [4]. The assay can be described thus: Activation of human recombinant SIRT1 at 3 uM by fluorescence based spectrofluorometer analysis.
In assay [5] the test system is Rattus norvegicus. The assay can be described thus: Cardioprotective activity against acute myocardial infarction Wistar rat model assessed as reduction in percentage of ischemic area to total area of left ventricle at 10 mg/kg, ip by ECG analysis. Type of assay: functional. On the set-up: scale not given: the % may be the effect or the level left. The essentials: as §1

The source made the active and inactive calls. The calls are words filed in the database; no cut-off is given here.

On to `Oc1ccc(Nc2cccc(-c3ccc(O)cc3)n2)cc1`, for which the Activity was 28% in the assay on Rattus norvegicus [1] and “Dose-Dependent Effect” in assay [3]. The result in assay [2] was Active.

Turning to `Oc1cccc(Nc2cccc(-c3cccc(O)c3)n2)c1`, in assay [2], the outcome was Active. For the same molecule, the Activity result in assay [3] is “Dose-Dependent Effect”.

On to `Oc1cccc(Nc2ccnc(-c3cccc(O)c3)c2)c1`, for which, in assay [4], the result was inactive. Further, the Activity result in assay [3] was “Dose-Dependent Effect”.

Take `Oc1cccc(Nc2cc(-c3cccc(O)c3)ccn2)c1`: the result in assay [2] was Active.

As to `Oc1ccc(/C=C/c2cc(O)cc(O)c2)cc1` [RESVERATROL], in the assay on Rattus norvegicus [5], the Activity was found to be 30%.

As for `Oc1ccc(Nc2cccc(-c3cccc(O)c3)n2)cc1`, the result in assay [2] was Active. The Activity entry in assay [3] was “Dose-Dependent Effect”.

Turning to `Oc1ccc(-c2cccc(Nc3cccc(O)c3)n2)cc1`, the result in assay [2] was Active. The Activity result in assay [3] is “Dose-Dependent Effect”; in the assay on Rattus norvegicus [5], 6%.
